Holding throughout (assay type): functional, cell-based
One experiment deals with DLD-1. Nature of the experiment: Antitumor activity against human DLD1 cells by trypan blue exclusion assay. The method in brief: (§1)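 Tumour cells were grown in DMEM or RPMI with 10% fetal bovine serum and 1 unit/mL penicillin-streptomycin. They were seeded in six-well dishes at 1.0 × 10⁵ cells/mL/well, and compound was added 24 h later over a range of concentrations. After 96 h of exposure, viable cells in duplicate wells were counted by trypan blue exclusion.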

A further experiment relates to DU-145. The experiment in a line: Antitumor activity against AR-negative human DU145 cells by trypan blue exclusion assay. Put shortly:
as §1

Another experiment has as its system BT-20. The experiment in a line: Antitumor activity against human BT20 cells by trypan blue exclusion assay. The method in brief: as §1
Experiment [1] is described as follows: Antitumor activity against human H157 cells by trypan blue exclusion assay. To be noted: NCI-H157. The method in brief:
as §1

Take `COc1ccc(CS(=O)(=O)/C=C/c2ccc(N)cc2)cc1`: the IC50 (with DLD-1; in the experiment with DU-145; with BT-20; in experiment [1]) was greater than 20 µM throughout.
On to `COc1ccc(CS(=O)(=O)/C=C/c2ccccc2OC)cc1`, for which the IC50 with DLD-1 worked out at 7.5 µM; with DU-145 it was 3.5 µM; in the experiment with BT-20, 5 µM; in experiment [1], 5 µM.
`COc1ccc(CS(=O)(=O)/C=C/c2ccc(F)cc2OC)cc1`: the IC50 in the experiment with DLD-1 came out at 15 µM; in the experiment on DU-145, 10 µM; with BT-20, 15 µM; in experiment [1] it was 20 µM.
As to `COc1ccc(CS(=O)(=O)/C=C/c2c(OC)cc(O)cc2OC)cc1`, the IC50 (in the experiment on DLD-1; in the experiment on DU-145; in the experiment on BT-20; in experiment [1]) was greater than 20 µM throughout.
As for `COc1ccc(CS(=O)(=O)/C=C/c2cc(OC)cc(OC)c2)cc1`, the half-maximal inhibitory concentration (IC50) (in the experiment on DLD-1; with DU-145; in the experiment on BT-20; in experiment [1]) was greater than 20 µM each time.
Turning to `COc1cc(OC)c(/C=C/S(=O)(=O)Cc2ccc(O)cc2)c(OC)c1`, the IC50 stood at 20 µM in the experiment with DLD-1, 7.5 µM with DU-145, 15 µM in the experiment with BT-20 and 20 µM in experiment [1].
As for `COc1ccc(CS(=O)(=O)/C=C/c2c(OC)cccc2OC)cc1`, the IC50 in the experiment on DLD-1 was found to be 0.7 µM; with DU-145 it was 0.25 µM; with BT-20, 0.4 µM; in experiment [1], 0.7 µM.
Regarding `COc1ccc(CS(=O)(=O)/C=C/c2c(C)cc(C)cc2C)cc1`, the IC50 (in the experiment on DLD-1; with DU-145; in the experiment with BT-20; in experiment [1]) was greater than 20 µM throughout.
Consider `COc1ccc(CS(=O)(=O)/C=C/c2cc(C)cc(C)c2)cc1`, for which the IC50 (in the experiment on DLD-1; with DU-145; with BT-20; in experiment [1]) was greater than 20 µM in each case.
Consider `COc1ccc(CS(=O)(=O)/C=C/c2cc(OC)c(OC)c(OC)c2)cc1`, for which the IC50 (in the experiment on DLD-1; in the experiment on DU-145; in the experiment with BT-20; in experiment [1]) was greater than 20 µM each time.
Turning to `COc1ccc(CS(=O)(=O)/C=C/c2ccc(OC)cc2OC)cc1`, the IC50 (with DLD-1; with DU-145; in the experiment with BT-20; in experiment [1]) was greater than 20 µM each time.
For the compound `COc1ccc(CS(=O)(=O)/C=C/c2cc(OC)ccc2OC)cc1`, the half-maximal inhibitory concentration (IC50) (in the experiment with DLD-1; with DU-145; in the experiment on BT-20; in experiment [1]) was greater than 20 µM each time.
Turning to `COc1ccc(CS(=O)(=O)/C=C/c2c(OC)cc(O)cc2OC)cc1O`, the IC50 with DLD-1 worked out at 0.5 µM; in the experiment on DU-145, 0.5 µM; with BT-20 it was 0.25 µM; in experiment [1], 0.5 µM.
Consider `COc1ccc(CS(=O)(=O)/C=C/c2ccc(F)cc2Cl)cc1`, for which the IC50 in the experiment with DLD-1 worked out at 4 µM; in the experiment with DU-145 it was 2 µM; with BT-20, 2.5 µM; in experiment [1] it was 2.5 µM.
With `COc1cc(OC)c(/C=C/S(=O)(=O)Cc2ccc(OC)c(OC)c2OC)c(OC)c1`, the IC50 is 15 µM in the experiment on DLD-1, 12.5 µM with DU-145, 15 µM in the experiment with BT-20 and 15 µM in experiment [1].
As for `COc1ccc(CS(=O)(=O)/C=C/c2ccc(OC)c(OC)c2OC)cc1`, the IC50 (in the experiment on DLD-1; with DU-145; with BT-20; in experiment [1]) was greater than 20 µM in each case.
On to `COc1ccc(CS(=O)(=O)/C=C/c2cc(OC)c(OC)c(OC)c2)cc1O`, for which the IC50 in the experiment with DLD-1 turned out to be 10 µM; with DU-145 it was 5 µM; with BT-20, 7.5 µM; in experiment [1], 10 µM.
For the compound `COc1ccc(CS(=O)(=O)/C=C/c2ccc(OC)c(OC)c2)cc1`, the IC50 (in the experiment with DLD-1; in the experiment with DU-145; with BT-20; in experiment [1]) was greater than 20 µM throughout.
`COc1ccc(/C=C/S(=O)(=O)Cc2ccc(OC)cc2)cc1`: the IC50 (with DLD-1; in the experiment on DU-145; in the experiment with BT-20; in experiment [1]) was greater than 20 µM throughout.
For the compound `COc1ccc(CS(=O)(=O)/C=C/c2c(OC)cc(F)cc2OC)cc1`, the IC50 is 0.75 µM in the experiment on DLD-1, 0.5 µM in the experiment with DU-145, 0.75 µM with BT-20 and 0.5 µM in experiment [1].
Take `COc1ccc(CS(=O)(=O)/C=C/c2ccc([N+](=O)[O-])cc2)cc1`: the IC50 in the experiment on DLD-1 was found to be 5 µM; with DU-145, 7.5 µM; with BT-20, 5 µM; in experiment [1], 7.5 µM.
For `COc1cc(OC)c(/C=C/S(=O)(=O)Cc2cc(OC)c(OC)c(OC)c2)c(OC)c1`, the IC50 (in the experiment on DLD-1; in the experiment with DU-145; in the experiment with BT-20; in experiment [1]) was greater than 20 µM throughout.
Take `COc1ccc(CS(=O)(=O)/C=C/c2ccc(Cl)cc2)cc1`: the IC50 was 3 µM in the experiment with DLD-1, 2.5 µM in the experiment with DU-145, 2 µM with BT-20 and 3.5 µM in experiment [1].
For `COc1cc(OC)c(/C=C/S(=O)(=O)Cc2ccc([N+](=O)[O-])cc2)c(OC)c1`, in that order: 15 µM, 15 µM, 15 µM and 20 µM.
For `COc1cc(OC)c(/C=C/S(=O)(=O)Cc2ccc(Cl)cc2)c(OC)c1`, the IC50 with DLD-1 was found to be 15 µM; in the experiment on DU-145, 7.5 µM; in the experiment with BT-20, 10 µM; in experiment [1] it was 15 µM.
As for `COc1ccc(CS(=O)(=O)/C=C/c2c(C)cccc2C)cc1`, the IC50 (with DLD-1; in the experiment with DU-145; in the experiment with BT-20; in experiment [1]) was greater than 20 µM in each case.
As for `COc1cc(OC)c(/C=C/S(=O)(=O)Cc2ccc(OC(F)(F)F)cc2)c(OC)c1`, the IC50 in the experiment with DLD-1 is 4 µM; with DU-145 it was 4 µM; in the experiment with BT-20 it was 3 µM; in experiment [1], 6 µM.
For `COc1ccc(CS(=O)(=O)/C=C/c2cc(OC)c(OC)cc2OC)cc1`, the half-inhibitory concentration (IC50) (with DLD-1; in the experiment with DU-145; with BT-20; in experiment [1]) was greater than 20 µM throughout.
As to `COc1ccc(CS(=O)(=O)/C=C/c2ccc(C)cc2C)cc1`, the IC50 was 15 µM with DLD-1, 12 µM in the experiment with DU-145, 15 µM in the experiment with BT-20 and 15 µM in experiment [1].
`COc1cc(OC)c(/C=C/S(=O)(=O)Cc2ccc(C(=O)O)cc2)c(OC)c1`: the half-inhibitory concentration (IC50) in the experiment on DLD-1 is 15 µM; in the experiment with DU-145, 10 µM; in the experiment on BT-20 it was 15 µM; in experiment [1] it was 17.5 µM.
Regarding `COc1ccc(CS(=O)(=O)/C=C/c2ccc(F)cc2)cc1`, the IC50 in the experiment with DLD-1 was 2 µM; with DU-145 it was 1.25 µM; in the experiment with BT-20, 1.5 µM; in experiment [1] it was 2.5 µM.
As for `COc1cc(OC)c(/C=C/S(=O)(=O)Cc2ccc(C#N)cc2)c(OC)c1`, the IC50 in the experiment on DLD-1 stood at 20 µM; with DU-145 it was 7.5 µM; in the experiment on BT-20, 12.5 µM; in experiment [1], 15 µM.

By IC50 is commonly meant the concentration that gives 50% inhibition. The low end stands for inhibition by little substance, the high end for a need for much substance.

(Values after ChEMBL document CHEMBL1140709, “Design, synthesis, and biological evaluation of (E)-styrylbenzylsulfones as novel anticancer agents” (J Med Chem, 2008).)
